# Test results as given in ChEMBL document CHEMBL3763126, “Development of sigma-1 (σ1) receptor fluorescent ligands as versatile tools to study σ1 receptors” (Eur J Med Chem, 2016).
# Molecular target: Sigma non-opioid intracellular receptor 1 (Cavia porcellus, UniProt Q60492)
# Experiment: Displacement of [3H]-pentazocine from sigma 1 receptor in guinea pig brain membrane after 120 mins
# Format: cell membranes
# In short: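 IC50 from six to nine drug concentrations, two or three experiments with duplicate samples; Ki obtained by nonlinear curve fitting.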
# Chain of Sigma non-opioid intracellular receptor 1 (Cavia porcellus, UniProt Q60492) (Q60492 whole entry): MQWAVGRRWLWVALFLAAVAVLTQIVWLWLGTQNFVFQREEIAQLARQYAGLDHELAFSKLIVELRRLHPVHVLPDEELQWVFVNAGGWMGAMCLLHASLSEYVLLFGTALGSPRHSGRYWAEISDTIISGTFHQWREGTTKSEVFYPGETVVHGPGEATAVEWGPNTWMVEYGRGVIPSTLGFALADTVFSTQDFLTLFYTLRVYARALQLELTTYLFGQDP
row,Ki [nM],SMILES
1,1.01,COc1ccc2c(c1)CCCC2CCCCN1CCC(C)CC1 (stereo not drawn)
2,3.61,CC1CCN(CCCCC2CCCc3cc(OCCCCCCN4C(=O)c5ccc(N(C)C)cc5C4=O)ccc32)CC1 (stereo not drawn)
3,5.2,CC1CCN(CCCCc2cccc3cc(OCCCCCCN4C(=O)c5ccc(N(C)C)cc5C4=O)ccc23)CC1

# Molecular target: not listed separately
# Experiment: Displacement of [3H]-DTG from sigma 2 receptor in Wistar hannover rat liver membrane after 120 mins
# Format: cell membranes
# In short: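 Six to nine concentrations of test drug, two or three experiments in duplicate; IC50 for inhibition of specific binding, Ki from nonlinear curve fitting.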
row,SMILES,Ki [nM]
1,COc1ccc2c(c1)CCCC2CCCCN1CCC(C)CC1 (stereo not drawn),48.7
2,CC1CCN(CCCCC2CCCc3cc(OCCCCCCN4C(=O)c5ccc(N(C)C)cc5C4=O)ccc32)CC1 (stereo not drawn),48.3
3,COc1cccc2c1CCCC2CCC(=O)N1CCN(C2CCCCC2)CC1 (stereo not drawn),179
4,CC1CCN(CCCCc2cccc3cc(OCCCCCCN4C(=O)c5ccc(N(C)C)cc5C4=O)ccc23)CC1,45.6

# These reach a lower Ki. Values come first.
row,Ki [nM],SMILES
1,4.24,COc1cc2c(cc1OC)CN(CCCN1CCc3c(OC)cccc3C1=O)CC2
2,17.9,COc1ccc2c(CCCCN3CCC(C)CC3)cccc2c1

# Molecular target: T1, Sigma non-opioid intracellular receptor 1 (Homo sapiens, UniProt Q99720)
# T1 sequence (Q99720 whole entry): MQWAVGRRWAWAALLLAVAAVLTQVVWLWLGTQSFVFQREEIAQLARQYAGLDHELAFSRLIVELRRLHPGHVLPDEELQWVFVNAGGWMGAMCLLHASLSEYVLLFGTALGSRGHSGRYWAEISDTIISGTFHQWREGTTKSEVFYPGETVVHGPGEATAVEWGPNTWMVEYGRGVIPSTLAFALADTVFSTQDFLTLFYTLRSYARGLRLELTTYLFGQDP
# Experiment: Displacement of 5-(Dimethylamino)-2-(6-((5-(4-(4-methylpiperidin-1-yl)butyl)-5,6,7,8-tetrahydronaphthalen-2-yl)oxy)hexyl)isoindoline-1,3-dione from sigma 1 receptor (unknown origin) expressed in MCF7 after 75 mins by flow cytometry
row,IC50 [nM],SMILES
1,11.3,COc1ccc2c(c1)CCCC2CCCCN1CCC(C)CC1 (stereo not drawn)
2,15.5,COc1ccc2c(CCCCN3CCC(C)CC3)cccc2c1

# Molecular target: T1, Sigma non-opioid intracellular receptor 1
# Experiment: Displacement of 5-(Dimethylamino)-2-{6-[(5-(4-(4-methylpiperidin-1-yl)butyl)naphthalen-2-yl)oxy]hexyl}isoindole-1,3-dione from sigma 1 receptor (unknown origin) expressed in MCF7 cells after 75 mins by flow cytometry
row,IC50 [nM],SMILES
1,12.1,COc1ccc2c(c1)CCCC2CCCCN1CCC(C)CC1 (stereo not drawn)
2,10.6,COc1ccc2c(CCCCN3CCC(C)CC3)cccc2c1
